# In ChEMBL document CHEMBL1148485, “Synthesis and biological evaluation of new selective cytotoxic cyclolignans derived from podophyllotoxin” (J Med Chem, 2004):
# System: HT-29
# Assay: In vitro cytotoxicity against HT-29 (human colon carcinoma) cell line.
# Type: functional, cell-based
# Conditions: Homo sapiens, HT-29
row,SMILES,IC50 [nM]
1,CC/N=C/C1=Cc2c(cc3c(c2OC)OCO3)C(c2cc(OC)c(OC)c(OC)c2)[C@@H]1C(=O)OC (some centres not stated),100
2,COC(=O)[C@@H]1C(C=O)=Cc2c(cc3c(c2OC)OCO3)[C@H]1c1cc(OC)c(OC)c(OC)c1,20
3,CCCCCC/N=C/C1=Cc2cc3c(cc2C(c2cc(OC)c(OC)c(OC)c2)[C@@H]1C(=O)OC)OCO3 (some centres not stated),20
4,COC(=O)[C@@H]1C(/C=N/C2CCCCC2)=Cc2cc3c(cc2C1c1cc(OC)c(OC)c(OC)c1)OCO3 (some centres not stated),25

# System: SK-MEL-28
# Assay: Tested in vitro for antineoplastic activity against MEL-28 (human melanoma) tumor cell line
# Type: functional, cell-based
# Conditions: not given
# Method in brief: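 MEL-28 cells seeded at 2 × 10^4 cells/well in MEM–10% FCS containing graded compound concentrations. Incubated 4 days at 37 °C, 10% CO2, 98% humidity. Stained with crystal violet and inhibition judged against untreated controls, which were kept in exponential growth. Mean of duplicate wells.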
row,SMILES,IC50 [nM]
1,CC/N=C/C1=Cc2c(cc3c(c2OC)OCO3)C(c2cc(OC)c(OC)c(OC)c2)[C@@H]1C(=O)OC (some centres not stated),1000
2,CCCCCC/N=C/C1=Cc2cc3c(cc2C(c2cc(OC)c(OC)c(OC)c2)[C@@H]1C(=O)OC)OCO3 (some centres not stated),490
3,COC(=O)[C@@H]1C(/C=N/C2CCCCC2)=Cc2cc3c(cc2C1c1cc(OC)c(OC)c(OC)c1)OCO3 (some centres not stated),490

# System: A549
# Assay: In vitro cytotoxicity against A-549 (human lung carcinoma) cell line.
# Type: functional, cell-based
# Conditions: Homo sapiens, A549
row,SMILES,IC50 [nM]
1,CC/N=C/C1=Cc2c(cc3c(c2OC)OCO3)C(c2cc(OC)c(OC)c(OC)c2)[C@@H]1C(=O)OC (some centres not stated),> 10000
2,COC(=O)[C@@H]1C(C=O)=Cc2c(cc3c(c2OC)OCO3)[C@H]1c1cc(OC)c(OC)c(OC)c1,220
3,CCCCCC/N=C/C1=Cc2cc3c(cc2C(c2cc(OC)c(OC)c(OC)c2)[C@@H]1C(=O)OC)OCO3 (some centres not stated),200
4,COC(=O)[C@@H]1C(/C=N/C2CCCCC2)=Cc2cc3c(cc2C1c1cc(OC)c(OC)c(OC)c1)OCO3 (some centres not stated),250

# System: P388
# Assay: Tested in vitro for antineoplastic activity against P-388 (lymphoid neoplasm from DBA/2 mouse) tumor cell line
# Type: functional, cell-based
# Conditions: not given
# Method in brief: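 P-388 cells seeded at 1 × 10^4 cells/well in MEM–10% FCS containing graded compound concentrations. Incubated 4 days at 37 °C, 10% CO2, 98% humidity. Inhibition scored by inverted microscopy against untreated controls, which were kept in exponential growth. Mean of duplicate wells.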
row,SMILES,IC50 [nM]
1,COC(=O)[C@@H]1C(C=O)=Cc2c(cc3c(c2OC)OCO3)[C@H]1c1cc(OC)c(OC)c(OC)c1,1100
2,CCCCCC/N=C/C1=Cc2cc3c(cc2C(c2cc(OC)c(OC)c(OC)c2)[C@@H]1C(=O)OC)OCO3 (some centres not stated),2000
3,COC(=O)[C@@H]1C(/C=N/C2CCCCC2)=Cc2cc3c(cc2C1c1cc(OC)c(OC)c(OC)c1)OCO3 (some centres not stated),2000

# System: not listed separately
# Assay: Selectivity index is the ratio of IC50 of P-388 cell line to that of HT-29
# Type: functional
# Conditions: not given
row,SMILES,Selectivity index
1,COC(=O)[C@@H]1C(C=O)=Cc2c(cc3c(c2OC)OCO3)[C@H]1c1cc(OC)c(OC)c(OC)c1,55
2,CCCCCC/N=C/C1=Cc2cc3c(cc2C(c2cc(OC)c(OC)c(OC)c2)[C@@H]1C(=O)OC)OCO3 (some centres not stated),100
3,COC(=O)[C@@H]1C(/C=N/C2CCCCC2)=Cc2cc3c(cc2C1c1cc(OC)c(OC)c(OC)c1)OCO3 (some centres not stated),80
